Test results as given in ChEMBL document CHEMBL1811814, “Synthesis and evaluation of indole, pyrazole, chromone and pyrimidine based conjugates for tumor growth inhibitory activities--development of highly efficacious cytotoxic agents” (Eur J Med Chem, 2010).

Key:
Type in all cases: functional
Set-up in all cases: scale not given: the % may be the effect or the level left
CCRF-CEM = test: Growth inhibition of human CCRF-CEM cells assessed tumor cell growth at 10^-5 M
Outline: (§1)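 NCI 60-human-tumor-cell-line panel screen. Each compound was tested at a single concentration of 10^-5 M, and percent growth of tumor cells was recorded for each cell line. Growth inhibition was expressed from these percent-growth values.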

HL-60(TB) = test: Growth inhibition of human HL-60(TB) cells assessed tumor cell growth at 10^-5 M
Outline: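 HL-60(TB), part of the 60-line panel, tested at a single concentration of 10^-5 M. The read-out is percent tumor cell growth relative to untreated growth.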

K562 = test: Growth inhibition of human K562 cells assessed tumor cell growth at 10^-5 M; outline: as §1
MOLT-4 = test: Growth inhibition of human MOLT4 cells assessed tumor cell growth at 10^-5 M; outline: as §1
[1] = Growth inhibition of human […] cells assessed tumor cell growth at 10^-5 M; outline: as §1
SR = test: Growth inhibition of human SR cells assessed tumor cell growth at 10^-5 M
Outline: (§2)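 Single-dose screen at 10^-5 M across the 60 human tumor cell line panel, run to NCI standards. The value is the percent growth of each cell line in the presence of compound. Compounds active at this dose moved on to five-concentration testing (10^-4 to 10^-8 M).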

A549 = test: Growth inhibition of human A549 cells assessed tumor cell growth at 10^-5 M; outline: as §1
EKVX = test: Growth inhibition of human EKVX cells assessed tumor cell growth at 10^-5 M; outline: as §1
HOP-62 = test: Growth inhibition of human HOP62 cells assessed tumor cell growth at 10^-5 M; outline: as §1
HOP-92 = test: Growth inhibition of human HOP92 cells assessed tumor cell growth at 10^-5 M; outline: as §1
NCI-H226 = test: Growth inhibition of human NCI-H226 cells assessed tumor cell growth at 10^-5 M; outline: as §1
NCI-H23 = test: Growth inhibition of human NCI-H23 cells assessed tumor cell growth at 10^-5 M; outline: as §1
NCI-H322M = test: Growth inhibition of human NCI-H322M cells assessed tumor cell growth at 10^-5 M; outline: as §1
NCI-H460 = test: Growth inhibition of human NCI-H460 cells assessed tumor cell growth at 10^-5 M; outline: as §1
NCI-H522 = test: Growth inhibition of human NCI-H522 cells assessed tumor cell growth at 10^-5 M; outline: as §1
COLO 205 = test: Growth inhibition of human COLO205 cells assessed tumor cell growth at 10^-5 M; outline: as §1
HCC 2998 = test: Growth inhibition of human HCC2998 cells assessed tumor cell growth at 10^-5 M; outline: as §1
HCT-116 = test: Growth inhibition of human HCT116 cells assessed tumor cell growth at 10^-5 M; outline: as §1
HCT-15 = test: Growth inhibition of human HCT15 cells assessed tumor cell growth at 10^-5 M; outline: as §1
HT-29 = test: Growth inhibition of human HT-29 cells assessed tumor cell growth at 10^-5 M; outline: as §1
KM12 = test: Growth inhibition of human KM12 cells assessed tumor cell growth at 10^-5 M; outline: as §1
SW-620 = test: Growth inhibition of human SW620 cells assessed tumor cell growth at 10^-5 M; outline: as §2
SF-268 = test: Growth inhibition of human SF268 cells assessed tumor cell growth at 10^-5 M; outline: as §1
SF-295 = test: Growth inhibition of human SF295 cells assessed tumor cell growth at 10^-5 M; outline: as §1
SF-539 = test: Growth inhibition of human SF539 cells assessed tumor cell growth at 10^-5 M; outline: as §1
SNB-19 = test: Growth inhibition of human SNB19 cells assessed tumor cell growth at 10^-5 M; outline: as §2
SNB-75 = test: Growth inhibition of human SNB75 cells assessed tumor cell growth at 10^-5 M; outline: as §2
U-251 = test: Growth inhibition of human U251 cells assessed tumor cell growth at 10^-5 M; outline: as §2
LOX IMVI = test: Growth inhibition of human LOXIMVI cells assessed tumor cell growth at 10^-5 M; outline: as §1
Malme-3M = test: Growth inhibition of human MALME-3M cells assessed tumor cell growth at 10^-5 M; outline: as §1
M14 = test: Growth inhibition of human M14 cells assessed tumor cell growth at 10^-5 M; outline: as §1
MDA-MB-435 = test: Growth inhibition of human MDA-MB-435 cells assessed tumor cell growth at 10^-5 M; outline: as §1
SK-MEL-2 = test: Growth inhibition of human SK-MEL-2 cells assessed tumor cell growth at 10^-5 M; outline: as §1
SK-MEL-28 = test: Growth inhibition of human SK-MEL-28 cells assessed tumor cell growth at 10^-5 M; outline: as §1
SK-MEL-5 = test: Growth inhibition of human SK-MEL-5 cells assessed tumor cell growth at 10^-5 M; outline: as §1
UACC-257 = test: Growth inhibition of human UACC257 cells assessed tumor cell growth at 10^-5 M; outline: as §2
UACC-62 = test: Growth inhibition of human UACC62 cells assessed tumor cell growth at 10^-5 M; outline: as §2
IGROV-1 = test: Growth inhibition of human IGROV1 cells assessed tumor cell growth at 10^-5 M; outline: as §1
OVCAR-3 = test: Growth inhibition of human OVCAR3 cells assessed tumor cell growth at 10^-5 M; outline: as §1
OVCAR-4 = test: Growth inhibition of human OVCAR4 cells assessed tumor cell growth at 10^-5 M; outline: as §1
OVCAR-5 = test: Growth inhibition of human OVCAR5 cells assessed tumor cell growth at 10^-5 M; outline: as §1
OVCAR-8 = test: Growth inhibition of human OVCAR8 cells assessed tumor cell growth at 10^-5 M; outline: as §1
NCI/ADR-RES = test: Growth inhibition of human NCI/ADR-RES cells assessed tumor cell growth at 10^-5 M; outline: as §1
SK-OV-3 = test: Growth inhibition of human SKOV3 cells assessed tumor cell growth at 10^-5 M; outline: as §1
786-0 = test: Growth inhibition of human 786-0 cells assessed tumor cell growth at 10^-5 M; outline: as §1
A498 = test: Growth inhibition of human A498 cells assessed tumor cell growth at 10^-5 M; outline: as §1
ACHN = test: Growth inhibition of human ACHN cells assessed tumor cell growth at 10^-5 M; outline: as §1
CAKI-1 = test: Growth inhibition of human Caki1 cells assessed tumor cell growth at 10^-5 M; outline: as §1
RXF 393 = test: Growth inhibition of human RXF393 cells assessed tumor cell growth at 10^-5 M; outline: as §1
SN12C = test: Growth inhibition of human SN12C cells assessed tumor cell growth at 10^-5 M; outline: as §1
TK-10 = test: Growth inhibition of human TK10 cells assessed tumor cell growth at 10^-5 M; outline: as §2
UO-31 = test: Growth inhibition of human UO31 cells assessed tumor cell growth at 10^-5 M; outline: as §2
PC-3 = test: Growth inhibition of human PC3 cells assessed tumor cell growth at 10^-5 M; outline: as §1
DU-145 = test: Growth inhibition of human DU145 cells assessed tumor cell growth at 10^-5 M; outline: as §1
MCF7 = test: Growth inhibition of human MCF7 cells assessed tumor cell growth at 10^-5 M; outline: as §1
MDA-MB-231 = test: Growth inhibition of human MDA-MB-231 cells assessed tumor cell growth at 10^-5 M; outline: as §1
[2] = Growth inhibition of human Hs 578T cells assessed tumor cell growth at 10^-5 M; outline: as §1
BT-549 = test: Growth inhibition of human BT549 cells assessed tumor cell growth at 10^-5 M; outline: as §1
T47D = test: Growth inhibition of human T47D cells assessed tumor cell growth at 10^-5 M; outline: as §2
MDA-MB-468 = test: Growth inhibition of human MDA-MB-468 cells assessed tumor cell growth at 10^-5 M; outline: as §1

**Q.** For CC1=NN(c2cccc(Cl)c2)C(=O)/C1=C\c1ccccn1, which Activity (CCRF-CEM) is on record?
**A.** The Activity was 32.58%.

**Q.** And the Activity (HL-60(TB))?
**A.** Its Activity is 113.01%.

**Q.** And the Activity (K562)?
**A.** Its Activity is 102.25%.

**Q.** What about the Activity (MOLT-4) of the same compound?
**A.** Its Activity is 111.67%.

**Q.** What about the Activity [1] of the same compound?
**A.** The Activity was 96.65%.

**Q.** And the Activity (SR)?
**A.** The Activity was 112.11%.

**Q.** And the Activity (A549)?
**A.** The Activity was 116.18%.

**Q.** And the Activity (EKVX)?
**A.** The Activity was 117.01%.

**Q.** What about the Activity (HOP-62) of the same compound?
**A.** Its Activity is 107.34%.

**Q.** And the Activity (HOP-92)?
**A.** Its Activity is 100.37%.

**Q.** And the Activity (NCI-H226)?
**A.** The Activity was 112.86%.

**Q.** What about the Activity (NCI-H23) of the same compound?
**A.** Its Activity is 111.77%.

**Q.** And the Activity (NCI-H322M)?
**A.** The Activity was 123.35%.

**Q.** What about the Activity (NCI-H460) of the same compound?
**A.** Its Activity is 117.15%.

**Q.** And the Activity (NCI-H522)?
**A.** The Activity was 104.42%.

**Q.** And the Activity (COLO 205)?
**A.** The Activity was 112.21%.

**Q.** What about the Activity (HCC 2998) of the same compound?
**A.** The Activity was 120.72%.

**Q.** What about the Activity (HCT-116) of the same compound?
**A.** Its Activity is 88.7%.

**Q.** And the Activity (HCT-15)?
**A.** The Activity was 114.26%.

**Q.** And the Activity (HT-29)?
**A.** Its Activity is 114.19%.

**Q.** What about the Activity (KM12) of the same compound?
**A.** The Activity was 111.47%.

**Q.** What about the Activity (SW-620) of the same compound?
**A.** Its Activity is 116.97%.

**Q.** And the Activity (SF-268)?
**A.** The Activity was 100.43%.

**Q.** And the Activity (SF-295)?
**A.** Its Activity is 118.39%.

**Q.** What about the Activity (SF-539) of the same compound?
**A.** The Activity was 115.91%.

**Q.** What about the Activity (SNB-19) of the same compound?
**A.** Its Activity is 111.92%.

**Q.** What about the Activity (SNB-75) of the same compound?
**A.** Its Activity is 103.79%.

**Q.** And the Activity (U-251)?
**A.** The Activity was 115.89%.

**Q.** What about the Activity (LOX IMVI) of the same compound?
**A.** The Activity was 116.29%.

**Q.** And the Activity (Malme-3M)?
**A.** The Activity was 121.3%.

**Q.** What about the Activity (M14) of the same compound?
**A.** Its Activity is 80.87%.

**Q.** What about the Activity (MDA-MB-435) of the same compound?
**A.** The Activity was 117.42%.

**Q.** And the Activity (SK-MEL-2)?
**A.** Its Activity is 112.74%.

**Q.** And the Activity (SK-MEL-28)?
**A.** The Activity was 128.95%.

**Q.** And the Activity (SK-MEL-5)?
**A.** Its Activity is 103.51%.

**Q.** And the Activity (UACC-257)?
**A.** The Activity was 115.54%.

**Q.** And the Activity (UACC-62)?
**A.** Its Activity is 101.53%.

**Q.** And the Activity (IGROV-1)?
**A.** Its Activity is 103.16%.

**Q.** What about the Activity (OVCAR-3) of the same compound?
**A.** Its Activity is 117.75%.

**Q.** And the Activity (OVCAR-4)?
**A.** The Activity was 128.45%.

**Q.** And the Activity (OVCAR-5)?
**A.** Its Activity is 116.2%.

**Q.** What about the Activity (OVCAR-8) of the same compound?
**A.** Its Activity is 105.14%.

**Q.** And the Activity (NCI/ADR-RES)?
**A.** The Activity was 116.87%.

**Q.** What about the Activity (SK-OV-3) of the same compound?
**A.** The Activity was 113.71%.

**Q.** What about the Activity (786-0) of the same compound?
**A.** Its Activity is 113.47%.

**Q.** What about the Activity (A498) of the same compound?
**A.** Its Activity is 111.6%.

**Q.** And the Activity (ACHN)?
**A.** The Activity was 103.1%.

**Q.** What about the Activity (CAKI-1) of the same compound?
**A.** The Activity was 98.46%.

**Q.** What about the Activity (RXF 393) of the same compound?
**A.** Its Activity is 114.31%.

**Q.** What about the Activity (SN12C) of the same compound?
**A.** Its Activity is 91.77%.

**Q.** What about the Activity (TK-10) of the same compound?
**A.** The Activity was 118.17%.

**Q.** What about the Activity (UO-31) of the same compound?
**A.** The Activity was 81.52%.

**Q.** And the Activity (PC-3)?
**A.** The Activity was 113.15%.

**Q.** What about the Activity (DU-145) of the same compound?
**A.** The Activity was 120.58%.

**Q.** And the Activity (MCF7)?
**A.** Its Activity is 102.77%.

**Q.** What about the Activity (MDA-MB-231) of the same compound?
**A.** Its Activity is 106.88%.

**Q.** What about the Activity [2] of the same compound?
**A.** The Activity was 111.76%.

**Q.** What about the Activity (BT-549) of the same compound?
**A.** The Activity was 111.06%.

**Q.** And the Activity (T47D)?
**A.** Its Activity is 100.29%.

**Q.** And the Activity (MDA-MB-468)?
**A.** Its Activity is 116.6%.
